Assay results as given in ChEMBL document CHEMBL5260844, “Optimization of PDE3A Modulators for SLFN12-Dependent Cancer Cell Killing” (ACS Med Chem Lett, 2019).
≈ marks a conversion by molar mass, not a printed value. Counter-ions that a name gives are not always drawn. Blank lines part the entries; values can stand above or below the compound they belong to. Calls of active or inactive are those of the source. The rule behind the calls is not given here.

Experiments:
[1] = target: Phosphodiesterase 6 (Homo sapiens) (UniProt Q13956+P18545+P35913+O43924+P16499+P51160); assay: Inhibition of PDE6 (unknown origin) by 3H-cAMP scintillation proximity assay; assay type: protein assay
[2] = target: High affinity cAMP-specific and IBMX-insensitive 3',5'-cyclic phosphodiesterase 8A (Homo sapiens) (UniProt O60658); assay: Inhibition of PDE8A (unknown origin) by 3H-cAMP scintillation proximity assay
Cytochrome P450 2C9 = Cytochrome P450 2C9 (Homo sapiens, UniProt P11712); assay: Inhibition of CYP2C9 (unknown origin); assay type: ADME
Cytochrome P450 2C9, sequence (P11712 whole entry): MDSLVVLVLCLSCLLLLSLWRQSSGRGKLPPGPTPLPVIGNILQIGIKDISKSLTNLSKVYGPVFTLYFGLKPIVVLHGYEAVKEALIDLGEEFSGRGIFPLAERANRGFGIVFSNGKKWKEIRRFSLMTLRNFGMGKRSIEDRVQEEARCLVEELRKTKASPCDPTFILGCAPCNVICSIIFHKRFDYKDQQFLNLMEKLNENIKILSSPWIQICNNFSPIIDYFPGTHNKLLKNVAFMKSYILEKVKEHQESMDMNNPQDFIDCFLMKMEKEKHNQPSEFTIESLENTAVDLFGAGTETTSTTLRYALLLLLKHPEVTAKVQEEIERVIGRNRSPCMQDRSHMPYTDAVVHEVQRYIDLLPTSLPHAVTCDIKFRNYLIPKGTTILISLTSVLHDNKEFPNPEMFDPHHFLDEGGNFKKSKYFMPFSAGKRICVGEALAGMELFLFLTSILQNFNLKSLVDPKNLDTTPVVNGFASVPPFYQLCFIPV
How it was run: (§1)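 CYP450 inhibition panel covering CYP1A2, 2C8, 2C9, 2D6 and 3A4, with compound tested at high concentrations.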

[3] = target: cGMP-dependent 3',5'-cyclic phosphodiesterase (Homo sapiens) (UniProt O00408); assay: Inhibition of PDE2A (unknown origin) by 3H-cAMP scintillation proximity assay
SK-MEL3 [4] = assay: Antitumor activity against human SK-MEL3 cells xenografted in NMRI nude mouse assessed as tumor growth inhibition at 50 mg/kg, po administered once daily for 44 days; assay type: functional, organism-based; details: time 44.0 day
How it was run: (§2)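 SK-MEL-3 melanoma cells inoculated subcutaneously into female NMRI nude mice. Oral dosing at 10 or 20 mg/kg twice daily, or 50 mg/kg once daily, with vehicle controls. Tumor area and tumor weight expressed relative to vehicle as T/C_rel.area and T/C_weight.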

[5] = Toxicity in NMRI nude mouse assessed as tolerance at 20 mg/kg, po administered twice daily for 44 days; assay type: organism-based; details: in vivo, 1056 h, time 44 day
How it was run: (§3)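 Female NMRI nude mice carrying subcutaneous SK-MEL-3 xenografts, given the compound orally at 10 or 20 mg/kg twice daily, or 50 mg/kg once daily. Tolerance judged by body weight loss (>10% critical) and toxicities.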

SK-MEL3 [6] = assay: Antitumor activity against human SK-MEL3 cells xenografted in NMRI nude mouse assessed as tumor growth inhibition by measuring tumor to control ratio at 50 mg/kg, po administered once daily for 44 days; assay type: functional; details: time 44 day; how it was run: as §2
A549 = assay: Cytotoxicity against human A549 cells assessed as cell growth inhibition upto 10 uM measured after 3 days by […] reagent based assay; details: time 72.0 hrs
[7] = Selectivity ratio, ratio of IC50 for human PDE3A to EC50 for cytotoxicity against human HeLa cells
SK-MEL3 [8] = assay: Antitumor activity against human SK-MEL3 cells xenografted in NMRI nude mouse assessed as tumor growth inhibition at 10 mg/kg, po administered twice daily for 44 days; assay type: functional, organism-based; details: time 44.0 day; how it was run: as §2
Cytochrome P450 2D6 = Cytochrome P450 2D6 (Homo sapiens, UniProt P10635); assay: Inhibition of CYP2D6 (unknown origin); assay type: ADME; how it was run: as §1
[9] = target: High affinity cGMP-specific 3',5'-cyclic phosphodiesterase 9A (Homo sapiens) (UniProt O76083); assay: Inhibition of PDE9A (unknown origin) by 3H-cAMP scintillation proximity assay
High affinity cGMP-specific 3',5'-cyclic phosphodiesterase 9A (Homo sapiens), sequence (O76083 whole entry): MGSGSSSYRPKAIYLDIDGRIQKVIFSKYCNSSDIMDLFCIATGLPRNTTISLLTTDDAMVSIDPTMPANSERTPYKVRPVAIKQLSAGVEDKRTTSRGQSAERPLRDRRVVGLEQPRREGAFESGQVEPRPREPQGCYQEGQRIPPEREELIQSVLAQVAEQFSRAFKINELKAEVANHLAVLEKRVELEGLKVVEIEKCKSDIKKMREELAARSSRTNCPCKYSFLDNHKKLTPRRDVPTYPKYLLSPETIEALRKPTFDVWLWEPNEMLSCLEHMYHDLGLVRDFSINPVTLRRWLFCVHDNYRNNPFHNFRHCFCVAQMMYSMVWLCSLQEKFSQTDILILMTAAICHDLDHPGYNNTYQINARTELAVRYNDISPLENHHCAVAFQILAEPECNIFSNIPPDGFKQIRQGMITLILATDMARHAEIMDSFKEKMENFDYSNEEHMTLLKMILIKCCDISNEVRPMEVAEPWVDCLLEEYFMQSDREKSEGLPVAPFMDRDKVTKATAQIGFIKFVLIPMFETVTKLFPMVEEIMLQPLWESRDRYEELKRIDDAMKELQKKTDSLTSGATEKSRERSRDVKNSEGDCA

[10] = target: cGMP-inhibited 3',5'-cyclic phosphodiesterase 3A (Homo sapiens, UniProt Q14432); assay: Inhibition of human N-terminal His-GST-tagged recombinant PDE3A (669-end residues) using fluorescent labelled cAMP as substrate
cGMP-inhibited 3',5'-cyclic phosphodiesterase 3A, sequence (Q14432 whole entry): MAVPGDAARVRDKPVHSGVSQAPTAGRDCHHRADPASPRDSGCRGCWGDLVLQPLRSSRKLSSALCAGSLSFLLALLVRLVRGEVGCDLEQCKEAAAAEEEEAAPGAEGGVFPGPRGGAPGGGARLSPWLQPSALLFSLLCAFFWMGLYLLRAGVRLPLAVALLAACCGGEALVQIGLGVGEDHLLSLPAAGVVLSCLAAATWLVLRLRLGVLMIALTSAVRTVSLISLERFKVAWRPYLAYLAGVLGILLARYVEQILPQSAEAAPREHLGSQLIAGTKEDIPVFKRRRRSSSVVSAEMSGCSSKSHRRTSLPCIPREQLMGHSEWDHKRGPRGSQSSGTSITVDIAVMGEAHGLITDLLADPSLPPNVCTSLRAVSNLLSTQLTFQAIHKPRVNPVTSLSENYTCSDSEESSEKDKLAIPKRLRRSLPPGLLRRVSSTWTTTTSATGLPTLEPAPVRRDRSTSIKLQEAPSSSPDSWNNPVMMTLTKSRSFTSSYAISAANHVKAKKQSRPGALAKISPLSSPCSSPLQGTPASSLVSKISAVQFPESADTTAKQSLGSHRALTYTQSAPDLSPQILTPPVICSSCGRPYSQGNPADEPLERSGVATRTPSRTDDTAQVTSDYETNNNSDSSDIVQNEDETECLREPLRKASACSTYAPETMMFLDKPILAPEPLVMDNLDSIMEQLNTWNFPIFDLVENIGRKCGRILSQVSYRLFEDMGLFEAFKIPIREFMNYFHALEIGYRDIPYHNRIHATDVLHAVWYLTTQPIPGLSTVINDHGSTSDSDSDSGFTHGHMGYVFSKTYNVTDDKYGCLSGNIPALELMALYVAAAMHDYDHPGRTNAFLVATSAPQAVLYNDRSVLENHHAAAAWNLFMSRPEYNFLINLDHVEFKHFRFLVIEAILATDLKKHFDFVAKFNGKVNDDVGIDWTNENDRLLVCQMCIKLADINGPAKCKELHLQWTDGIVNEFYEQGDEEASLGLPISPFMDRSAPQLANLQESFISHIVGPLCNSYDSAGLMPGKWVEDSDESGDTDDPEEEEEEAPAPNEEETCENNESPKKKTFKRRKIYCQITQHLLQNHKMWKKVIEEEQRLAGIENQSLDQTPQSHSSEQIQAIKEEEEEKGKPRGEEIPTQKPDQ

Cytochrome P450 2C8 = Cytochrome P450 2C8 (Homo sapiens, UniProt P10632); assay: Inhibition of CYP2C8 (unknown origin); assay type: ADME; how it was run: as §1
Cytochrome P450 2C8, sequence (P10632 whole entry): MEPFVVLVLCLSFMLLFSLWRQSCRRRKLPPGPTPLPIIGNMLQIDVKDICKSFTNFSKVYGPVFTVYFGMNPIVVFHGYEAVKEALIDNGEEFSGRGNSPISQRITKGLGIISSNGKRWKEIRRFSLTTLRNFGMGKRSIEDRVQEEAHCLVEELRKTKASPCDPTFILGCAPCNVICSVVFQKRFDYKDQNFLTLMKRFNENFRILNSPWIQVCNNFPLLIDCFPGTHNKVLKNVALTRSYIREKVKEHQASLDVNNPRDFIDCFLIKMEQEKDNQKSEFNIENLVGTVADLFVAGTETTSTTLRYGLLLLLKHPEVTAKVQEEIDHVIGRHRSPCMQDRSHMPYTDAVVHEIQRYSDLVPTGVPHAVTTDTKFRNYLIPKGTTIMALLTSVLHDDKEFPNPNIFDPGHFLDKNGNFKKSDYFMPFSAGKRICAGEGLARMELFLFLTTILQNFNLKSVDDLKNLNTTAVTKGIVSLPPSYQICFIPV

Homo sapiens = species on record: Homo sapiens; assay: Inhibition of PDE1 (unknown origin) by 3H-cAMP scintillation proximity assay
Cytochrome P450 1A2 = Cytochrome P450 1A2 (Homo sapiens, UniProt P05177); assay: Inhibition of CYP1A2 (unknown origin); assay type: ADME; how it was run: as §1
SK-MEL3 [11] = assay: Cytotoxicity against human SK-MEL3 cells assessed as cell growth inhibition upto 10 uM measured after 48 hrs by […] reagent based assay; assay type: functional; details: SK-MEL3, 48 h
HCT-116 = assay: Cytotoxicity against human HCT-116 cells assessed as cell growth inhibition upto 10 uM measured after 48 hrs by […] reagent based assay; assay type: functional
How it was run: (§4)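 Counterscreen viability assay in HCT116 colorectal cancer cells and IMR90 normal lung fibroblasts, run alongside DNMDP-sensitive lines.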

Cytochrome P450 3A4 = Cytochrome P450 3A4 (Homo sapiens, UniProt P08684); assay: Inhibition of CYP3A4 (unknown origin); assay type: ADME; how it was run: as §1
[12] = Permeability across apical to basolateral side in human Caco-2 cells; assay type: ADME, cell-based; details: read-out: permeability
How it was run: (§5)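 Caco2 monolayer permeability measured in the apical-to-basolateral and basolateral-to-apical directions, in nm/s. Efflux ratio calculated as B-A over A-B.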

[13] = Efflux ratio of permeability in human Caco-2 cells; assay type: ADME, cell-based; how it was run: as §5
SK-MEL3 [14] = assay: Antitumor activity against human SK-MEL3 cells xenografted in NMRI nude mouse assessed as tumor weight by measuring tumor to control ratio at 50 mg/kg, po administered once daily for 44 days; assay type: functional; details: time 44 day; how it was run: as §2
[15] = Toxicity in NMRI nude mouse assessed as tolerance at 50 mg/kg, po administered once daily for 44 days; assay type: organism-based; details: in vivo, 1056 h, time 44 day; how it was run: as §3
HeLa = assay: Cytotoxicity against human HeLa cells assessed as cell growth inhibition measured after 48 hrs by […] reagent based assay; assay type: functional
[16] = target: 3',5'-cyclic-AMP phosphodiesterase 4B (Homo sapiens) (UniProt Q07343); assay: Inhibition of PDE4B (unknown origin) by 3H-cAMP scintillation proximity assay
3',5'-cyclic-AMP phosphodiesterase 4B (Homo sapiens), sequence (Q07343 whole entry): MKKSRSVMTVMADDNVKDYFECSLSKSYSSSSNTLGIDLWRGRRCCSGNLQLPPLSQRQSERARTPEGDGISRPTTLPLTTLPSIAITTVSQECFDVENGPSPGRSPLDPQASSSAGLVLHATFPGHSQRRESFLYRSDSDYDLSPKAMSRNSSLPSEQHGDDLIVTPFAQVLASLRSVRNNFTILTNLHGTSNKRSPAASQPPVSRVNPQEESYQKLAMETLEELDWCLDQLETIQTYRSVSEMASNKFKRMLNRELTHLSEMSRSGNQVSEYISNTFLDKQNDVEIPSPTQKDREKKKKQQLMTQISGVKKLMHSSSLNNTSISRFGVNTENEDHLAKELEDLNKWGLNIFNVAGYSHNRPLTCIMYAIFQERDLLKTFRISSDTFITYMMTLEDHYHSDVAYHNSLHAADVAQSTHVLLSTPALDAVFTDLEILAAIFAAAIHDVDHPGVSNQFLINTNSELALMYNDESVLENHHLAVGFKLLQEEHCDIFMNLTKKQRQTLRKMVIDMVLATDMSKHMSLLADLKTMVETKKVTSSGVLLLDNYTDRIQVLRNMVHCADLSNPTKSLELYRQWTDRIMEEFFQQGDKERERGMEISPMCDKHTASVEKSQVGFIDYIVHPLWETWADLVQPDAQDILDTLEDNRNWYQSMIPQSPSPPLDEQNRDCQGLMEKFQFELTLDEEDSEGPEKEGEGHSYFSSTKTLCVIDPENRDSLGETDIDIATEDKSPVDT

[17] = target: Ribonuclease SLFN12 (Homo sapiens) (UniProt Q8IYM2); assay: Stabilization of PDE3A/V5-epitope tagged SLFN12 interaction in human HeLa cells at 10 uM incubated for 8 hrs by immunoblotting analysis; assay type: cell-based
How it was run: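 HeLa cells transfected with a plasmid expressing V5-tagged SLFN12, then exposed to 10 µM compound for 8 h. Lysates immunoprecipitated with anti-PDE3A antibody for endogenous PDE3A. Co-precipitated SLFN12-V5 detected by immunoblot with anti-V5 antibody.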

[18] = target: cGMP-specific 3',5'-cyclic phosphodiesterase (Homo sapiens) (UniProt O76074); assay: Inhibition of PDE5 (unknown origin) by 3H-cAMP scintillation proximity assay
[19] = Selectivity ratio, ratio of IC50 for human PDE3B to EC50 for cytotoxicity against human HeLa cells
[20] = target: 3',5'-cyclic-AMP phosphodiesterase 7B (Homo sapiens) (UniProt Q9NP56); assay: Inhibition of PDE7B (unknown origin) by 3H-cAMP scintillation proximity assay
3',5'-cyclic-AMP phosphodiesterase 7B (Homo sapiens), sequence (Q9NP56 whole entry): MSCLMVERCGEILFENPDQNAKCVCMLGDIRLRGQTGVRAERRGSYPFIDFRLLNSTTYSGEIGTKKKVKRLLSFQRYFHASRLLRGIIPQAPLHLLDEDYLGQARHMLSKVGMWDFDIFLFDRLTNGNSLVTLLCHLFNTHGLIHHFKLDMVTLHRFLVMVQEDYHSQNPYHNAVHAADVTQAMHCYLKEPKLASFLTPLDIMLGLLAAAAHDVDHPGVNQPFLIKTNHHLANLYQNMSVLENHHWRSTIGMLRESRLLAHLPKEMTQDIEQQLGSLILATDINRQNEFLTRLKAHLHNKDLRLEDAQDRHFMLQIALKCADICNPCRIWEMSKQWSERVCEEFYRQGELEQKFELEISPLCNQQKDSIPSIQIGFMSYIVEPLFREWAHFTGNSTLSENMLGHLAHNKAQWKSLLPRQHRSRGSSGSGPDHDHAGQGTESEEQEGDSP

[21] = Solubility of the compound; assay type: physicochemical
[22] = Permeability across basolateral to apical side in human Caco-2 cells; assay type: ADME, cell-based; details: read-out: permeability; how it was run: as §5
IMR-90 = assay: Cytotoxicity against human IMR-90 cells assessed as cell growth inhibition upto 10 uM measured after 48 hrs by […] reagent based assay; assay type: functional; how it was run: as §4
SK-MEL3 [23] = assay: Antitumor activity against human SK-MEL3 cells xenografted in NMRI nude mouse assessed as tumor growth inhibition at 20 mg/kg, po administered twice daily for 44 days; assay type: functional, organism-based; details: time 44.0 day; how it was run: as §2
[24] = target: Voltage-gated inwardly rectifying potassium channel KCNH2 (Homo sapiens, UniProt Q12809); assay: Binding affinity to hERG (unknown origin); assay type: toxicity
Voltage-gated inwardly rectifying potassium channel KCNH2, sequence (Q12809 whole entry): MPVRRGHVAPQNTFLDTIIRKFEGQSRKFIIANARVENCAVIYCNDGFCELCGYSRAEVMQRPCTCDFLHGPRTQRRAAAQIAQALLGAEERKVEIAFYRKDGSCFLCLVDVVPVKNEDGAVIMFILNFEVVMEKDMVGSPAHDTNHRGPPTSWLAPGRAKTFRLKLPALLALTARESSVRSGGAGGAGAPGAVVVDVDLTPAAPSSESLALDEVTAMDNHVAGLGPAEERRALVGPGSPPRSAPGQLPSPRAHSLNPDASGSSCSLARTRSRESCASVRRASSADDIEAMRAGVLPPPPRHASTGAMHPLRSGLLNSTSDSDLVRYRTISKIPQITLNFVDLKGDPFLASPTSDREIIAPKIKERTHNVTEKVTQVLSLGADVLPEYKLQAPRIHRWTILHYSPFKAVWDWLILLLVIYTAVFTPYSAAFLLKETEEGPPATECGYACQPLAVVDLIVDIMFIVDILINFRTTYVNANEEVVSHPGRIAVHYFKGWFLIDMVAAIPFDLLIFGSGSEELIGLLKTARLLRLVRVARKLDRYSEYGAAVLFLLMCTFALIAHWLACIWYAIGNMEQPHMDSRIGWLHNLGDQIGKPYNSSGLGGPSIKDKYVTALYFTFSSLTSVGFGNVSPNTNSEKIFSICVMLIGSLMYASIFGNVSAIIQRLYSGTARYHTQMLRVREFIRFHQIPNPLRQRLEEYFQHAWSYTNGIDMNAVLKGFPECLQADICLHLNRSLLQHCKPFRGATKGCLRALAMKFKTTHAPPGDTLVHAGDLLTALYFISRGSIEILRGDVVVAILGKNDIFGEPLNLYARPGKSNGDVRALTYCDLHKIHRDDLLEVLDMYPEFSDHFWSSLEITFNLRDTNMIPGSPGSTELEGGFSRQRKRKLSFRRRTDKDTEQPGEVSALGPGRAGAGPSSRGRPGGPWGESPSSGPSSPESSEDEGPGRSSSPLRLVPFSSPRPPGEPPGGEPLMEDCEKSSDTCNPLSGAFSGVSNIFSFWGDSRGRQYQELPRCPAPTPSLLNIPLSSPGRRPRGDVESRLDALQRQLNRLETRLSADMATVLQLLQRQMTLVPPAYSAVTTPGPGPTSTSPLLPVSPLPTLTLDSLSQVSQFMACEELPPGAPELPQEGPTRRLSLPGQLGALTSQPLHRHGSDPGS

[25] = Toxicity in NMRI nude mouse assessed as tolerance at 10 mg/kg, po administered twice daily for 44 days; assay type: organism-based; details: in vivo, 1056 h, time 44 day; how it was run: as §3
[26] = Inhibition of PDE in human HeLa cells; assay type: cell-based

inhibition [1]: inactive
inhibition [2]: inactive
inhibition (INH) (Cytochrome P450 2C9): Not Active
inhibition [3]: inactive
inhibition (INH) (Cytochrome P450 2D6): Not Active
inhibition [9]: inactive
IC50 [10]: 10 nM
inhibition (INH) (Cytochrome P450 2C8): Not Active
inhibition (Homo sapiens): inactive
inhibition (INH) (Cytochrome P450 1A2): Not Active
inhibition (INH) (Cytochrome P450 3A4): Not Active
Papp A→B [12]: 27.9 ×10⁻⁶ cm/s
efflux ratio [13]: 0.71
inhibition [16]: inactive
Activity [17]: Active
inhibition [18]: inactive
inhibition [20]: inactive
solubility [21]: 1000 µM (≈ 291 µg/mL)
Papp B→A [22]: 19.8 ×10⁻⁶ cm/s
Compound: C[C@@H]1CC(=O)NN=C1c1ccc(N2CCOCC2)c(F)c1
TGI (SK-MEL3 [4]): Active
Activity [5]: Non-Toxic
T/C (SK-MEL3 [6]): 0.09
Activity (A549): inactive
Ratio IC50/EC50 [7]: 2.4
TGI (SK-MEL3 [8]): Active
EC50 (SK-MEL3 [11]): 1.3 nM
Activity (HCT-116): inactive
T/C (SK-MEL3 [14]): 0.16
Activity [15]: Non-Toxic
EC50 (HeLa): 1.6 nM
Ratio IC50/EC50 [19]: 2.4
Activity (IMR-90): inactive
TGI (SK-MEL3 [23]): Active
Activity [24]: Not Active
Activity [25]: Non-Toxic

IC50 [26]: 0.25 nM
Compound: COc1cc2c(cc1OC)-c1c/c(=N\c3c(C)cc(C)cc3C)n(C)c(=O)n1CC2 [TREQUINSIN HYDROCHLORIDE]
Activity (HCT-116): inactive
Activity (IMR-90): inactive
